Measured values: ChEMBL document CHEMBL4699419, “Antileishmanial assessment of isoxazole derivatives against L. donovani” (RSC Med Chem, 2020)
pIC50: −log10 of the molar value.

Tests used:
[1] = Selectivity index, ratio of CC50 for mouse J774.A1 cells to IC50 for amastigote form of Leishmania donovani MHOM/IN/80/Dd8; assay type: toxicity; settings: read-out: Ratio CC50/IC50
Procedure, shortened: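 Macrophages infected at a 1:10 ratio with stationary promastigotes, then treated 72 h at 37 °C; luminescence read with Steady-Glo. IC50 values from probit analysis.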

Leishmania donovani [2] = assay: (§1) Antileishmanial activity against Leishmania donovani amastigotes infected in golden hamster assessed as reduction in parasite burden in spleen at 100 mg/kg, po initiated after 2 days of pre-treatment biopsy administered for 5 days and measured on day 28 by giemsa staining based assay relative to control; assay type: functional; settings: 672 h, time 28 day
Procedure, shortened: (§2)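 Male inbred golden hamsters, 40–45 g, infected with L. donovani. Animals with +1 infection on pre-treatment spleen biopsy (5–15 amastigotes/100 spleen cell nuclei) randomized, five per group. Oral dosing in 5% carboxymethyl cellulose vehicle began 2 days after biopsy and ran 5 consecutive days; vehicle-only infected controls. Giemsa-stained spleen biopsies taken on day 7 or 28 after the last dose; PI = 100 – [ANAT × 100/(INAT × TIUC)].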

[3] = Half life in golden hamster at 100 mg/kg, po measured upto 24 hrs by LC/MS-MS analysis; assay type: ADME, organism-based, Mesocricetus auratus; settings: in vivo
Procedure, shortened: (§3)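 Male Syrian hamsters, three per group; single oral dose of 100 mg kg–1 as a suspension in 0.5% sodium carboxymethylcellulose. Plasma concentrations followed over 24 h by LC–MS/MS with electrospray ionization. Parameters derived by non-compartmental analysis; mean ± SD of n = 3.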

Leishmania donovani [4] = assay: Antileishmanial activity against Leishmania donovani MHOM/IN/80/Dd8 promastigotes harboring luciferase reporter gene infected in mouse J774 cells assessed as inhibition of amastigote growth incubated for 72 hrs by Steady-Glo luminescence assay; assay type: functional, organism-based; settings: Leishmania donovani, MHOM/IN/80/Dd8, J774, 72 h; read-out: IC50
Procedure, shortened: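 J774A.1 mouse macrophages (2 × 10^5 per well, RPMI-1640 + 10% FCS, 37 °C CO2) infected after 24 h with stationary-phase luciferase-transgenic promastigotes at 1:10 macrophage:parasite; compounds in complete medium for 72 h at 37 °C. Medium swapped for PBS, Steady-Glo added, luminescence read; % inhibition vs untreated control RLU. IC50 by Probit log dose/response regression, three independent experiments.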

[5] = Cmax in golden hamster at 100 mg/kg, po measured upto 24 hrs by LC/MS-MS analysis; assay type: ADME, organism-based, Mesocricetus auratus; design: route oral, dose 100 mg/kg, time <=24; settings: in vivo; procedure, shortened: as §3
Leishmania donovani [6] = assay: as §1, with “50” for “100”, “ip” for “po”; assay type: functional; settings: 672 h, time 28 day
Procedure, shortened: (§4)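 Male inbred golden hamsters, 40–45 g, infected with L. donovani. Animals with +1 infection on pre-treatment spleen biopsy randomized, five per group. Intraperitoneal dosing in a vehicle of 10% Tween-80/ethanol (70:30) in ddH2O, 10% final, began 2 days after biopsy and ran 5 consecutive days; vehicle-only controls. Giemsa-stained spleen biopsies taken on day 7 or 28; percentage inhibition computed from initial, treated and untreated-control amastigote counts.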

Leishmania donovani [7] = assay: as §1, with “50” for “100”, “ip” for “po”, “7” for “28”; assay type: functional; settings: 168 h, time 7 day; procedure, shortened: as §4
[8] = MRT in golden hamster at 100 mg/kg, po measured upto 24 hrs by LC/MS-MS analysis; assay type: ADME, organism-based, Mesocricetus auratus; settings: in vivo; procedure, shortened: as §3
[9] = Tmax in golden hamster at 100 mg/kg, po measured upto 24 hrs by LC/MS-MS analysis; assay type: ADME, organism-based, Mesocricetus auratus; settings: in vivo; procedure, shortened: as §3
Leishmania donovani [10] = assay: as §1, with “7” for “28”; assay type: functional; settings: 168 h, time 7 day; procedure, shortened: as §2
[11] = Drug metabolism in golden hamster at 100 mg/kg, po measured upto 24 hrs by LC/MS-MS analysis; assay type: ADME, organism-based, Mesocricetus auratus; settings: in vivo
Leishmania donovani [12] = assay: Antileishmanial activity against late log phase promastigote stage of Leishmania donovani MHOM/IN/80/Dd8 harboring luciferase reporter gene incubated for 72 hrs by Steady-Glo luminescence assay; assay type: functional, organism-based; settings: Leishmania donovani, MHOM/IN/80/Dd8, 72 h; read-out: IC50
Procedure, shortened: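 Luciferase-transfected promastigotes kept at 25 ± 1 °C in medium 199 + 10% heat-inactivated FCS + G418 (20 μg ml–1). Late-log cells (5 × 10^5 per well) grown 72 h with graded compound concentrations from DMSO, DMSO dilution controls. Aliquot mixed 1:1 with Steady-Glo, luminescence (RLU) read; % inhibition vs control. IC50 by Probit regression, three independent experiments.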

[13] = AUC (0 to infinity) in golden hamster at 100 mg/kg, po measured upto 24 hrs by LC/MS-MS analysis; assay type: ADME, organism-based, Mesocricetus auratus; design: route oral, dose 100 mg/kg, time <=24; settings: in vivo; procedure, shortened: as §3
[14] = Cytotoxicity against mouse J774A1 cells assessed as reduction in cell viability incubated for 48 hrs by MTT assay; assay type: cell-based, J774.A1
Procedure, shortened: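 J774A.1 macrophages, 0.2 × 10^6 per well, incubated overnight at 37 °C in 5% CO2, then exposed to compounds in DMSO for 48 h, with DMSO dilutions as controls. Viability read by MTT formazan at 600 nm. CC50 = 50% viability reduction versus medium-only cells, from probit regression; three independent experiments.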

Leishmania amazonensis [15] = assay: Antileishmanial activity against intracellular amastigote stage of Leishmania amazonensis (IFLA/BR/1967/PH8 strain) assessed as reduction in parasite viability incubated for 24 hrs by Neubauer chamber cell counting method; assay type: functional, organism-based; settings: IFLA/BR/1967/PH8, 24 h
Leishmania amazonensis [16] = assay: Antileishmanial activity against promastigote form of Leishmania amazonensis (IFLA/BR/1967/PH8 strain) assessed as reduction in parasite viability incubated for 72 hrs by MTT assay; assay type: functional, organism-based; settings: IFLA/BR/1967/PH8, 72 h
Leishmania donovani [17] = assay: as §1, with “30” for “100”; assay type: functional; settings: 672 h, time 28 day; procedure, shortened: as §2
Leishmania donovani [18] = assay: as §1, with “30” for “100”, “7” for “28”; assay type: functional; settings: 168 h, time 7 day; procedure, shortened: as §2

SMILES | selectivity ratio [1] | inhibition in vivo at 100 mg/kg (Leishmania donovani [2]) [%] | half-life [3] [h] | pIC50 (Leishmania donovani [4]) | Cmax [5] [ng/mL] | inhibition in vivo at 50 mg/kg (Leishmania donovani [6]) [%] | inhibition in vivo at 50 mg/kg (Leishmania donovani [7]) [%] | MRT [8] [h] | Tmax [9] [h] | inhibition in vivo at 100 mg/kg (Leishmania donovani [10]) [%] | Drug metabolism [11] | pIC50 (Leishmania donovani [12]) | AUC(0-inf) [13] [ng·h/mL] | CC50 at 48 h [14] [µM] | pIC50 (Leishmania amazonensis [15]) | pIC50 (Leishmania amazonensis [16]) | inhibition in vivo at 30 mg/kg (Leishmania donovani [17]) [%] | inhibition in vivo at 30 mg/kg (Leishmania donovani [18]) [%]
COC(=O)c1c(NCc2ccc(C(C)(C)C)cc2)noc1-c1cc2c(cc1[N+](=O)[O-])OCO2 | 14 | 12.7 | 3.78 | 6.27 | 15.4 | 28.6 | 71.1 | 9.53 | 3 | 69.5 | Metabolite_Detected | 5.67 | 149 | 7.49 | – | – | – | –
O=[N+]([O-])c1ccc(-c2cc(-c3ccc(CCl)cc3)on2)o1 | – | – | – | – | – | – | – | – | – | – | – | – | – | – | 6.22 | 5.46 | – | –
COC(=O)c1c([N+](=O)[O-])noc1-c1cc2c(cc1[N+](=O)[O-])OCO2 | 6.51 | 66 | – | 4.76 | – | 71.2 | 36 | – | – | 48.4 | – | 6.17 | – | 113 | – | – | – | –
CCCCCCCCCCCCCCCCOP(=O)([O-])OCC[N+](C)(C)C [MILTEFOSINE] | 5.76 | – | – | 5.03 | – | – | – | – | – | – | – | 5.60 | – | 53.3 | – | – | 98.4 | 97.3
